# Screens: PubChem, several laboratories
# Apaf1 inhib = inhibitors of human Apaf-1 apoptosome; reconstituted apoptosome caspase-3 activity, DEVD-Rh110 fluorescence; 330,000 tested, 0.71% active; inhibition, % at 20 µM; O14727; active means inhibition of at least 40% at 20 µM;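 further: plate controls were DMSO wells for no effect and DEVD-CHO caspase inhibitor wells for full effect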
#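 Material: cell-free apoptosome with Apaf-1, procaspase-3 and caspase-9; Buffer or medium: Hepes pH 7.5 with detergent and BSA; Reagent: cytochrome c trigger plus (Z-DEVD)2-Rh110 caspase-3 substrate; Times: compound with Apaf-1, dATP, procaspase-3 30 min, then 50 min reaction, room temperature; Technique: Rh110 fluorescence intensity.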
# PAFAH2 FP inh = inhibitors of human PAFAH2 | Q99487 | inhibition, % at 3.39 µM | recombinant PAFAH2, FP-rhodamine activity probe, fluorescence polarization | 340,000 tested, 0.99% active | AID 492956;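 active means inhibition above the mean over all tested compounds plus 3 SD, cut at about 30% in these data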;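 further: inhibitors block probe labeling of enzyme so polarization drops; 0% = enzyme with DMSO and 100% = wells lacking PAFAH2 protein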
# PAFAH1B2 FP inh = PAFAH1B2 (human) inhibition; recombinant PAFAH1B2, FP-rhodamine activity probe, fluorescence polarization; inhibition, % at 3.39 µM; P68402; 340,000 tested, 1.2% active;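 active means inhibition above the mean of all tested compounds plus 3 SD, cut at about 24% in these data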;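 further: 0% = enzyme with DMSO and 100% = wells lacking PAFAH1B2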
# PAFAH1B3 FP inh = PAFAH1B3 (human) inhibition; recombinant PAFAH1B3, FP-rhodamine probe, fluorescence polarization; inhibition, % at 3.39 µM; 340,000 tested, 0.28% active; AID 492972;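 active means inhibition above the screen-wide average of all tested compounds plus 3 SD, cut at about 25% in these data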;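 further: 0% = enzyme with DMSO only and 100% = wells lacking PAFAH1B3 protein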
# pPAFAH inh = inhibitors of human plasma PAF acetylhydrolase (pPAFAH); Q13093; recombinant pPAFAH, FP-rhodamine probe fluorescence polarization; AID 463082; 330,000 tested, 1.5% active; inhibition, % at 3.39 µM;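 active means inhibition above the mean inhibition across the screen plus 3 SD, cut at about 25% in these data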;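 further: inhibitors block binding of the rhodamine activity-based probe so polarization drops; 0% = enzyme with DMSO and 100% = wells lacking pPAFAH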
# pPAFAH FP conf = pPAFAH (human) inhibition, confirmed | shares compounds with pPAFAH inh | recombinant pPAFAH, FP-Rh probe fluorescence polarization | inhibition, % at 3.39 µM | 2,300 tested, 72% active;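 active means mean inhibition of the triplicate above the hit cutoff set for the earlier primary screen, cut at about 25% in these data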;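 further: 0% = enzyme with DMSO and 100% = wells lacking pPAFAH enzyme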
# Apaf-1 inh conf2 = confirmation of Apaf-1 inhibitors; shares compounds with Apaf1 inhib; reconstituted apoptosome, caspase-3 DEVD-Rh110 fluorescence; inhibition, % at 20 µM; 1,800 tested, 25% active; AID 504614;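 active means mean inhibition of at least 40% at 20 µM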;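 further: plate controls were DMSO wells for no effect and DEVD-CHO caspase inhibitor control wells for full effect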
# Rh110 quench = interferes with Rh110 fluorescence, flagging false Apaf-1 inhibitors | shares compounds with Apaf1 inhib | Rh110 fluorescence interference, quenched caspase reaction | activation (fluorescence interference), % at 20 µM | 1,800 tested, under 10 active | AID 504615;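 active means signal rise of 40% or more at 20 µM, treated as a fluorescence artifact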
# Fluor interf inh = shows fluorescence interference in the Apaf-1 inhibitor assay format; AID 588538; shares compounds with Apaf1 inhib; 460 tested, under 10 active; IC50, µM; fluorescence interference counterscreen, Apaf-1 assay format; call rule not given here
# Starred values were filed as active, the others as inactive; . = no result given. In the library only some 3.1% were active in any assay of this set; here they are far more common.
SMILES,Apaf1 inhib,PAFAH2 FP inh,PAFAH1B2 FP inh,PAFAH1B3 FP inh,pPAFAH inh,Apaf-1 inh conf2,Rh110 quench,others
COC(=O)C1=C(c2ccc(C(C)=O)cc2)C[C@@H]2CC[C@H]1N2C(=O)NC1Cc2ccccc2C1,3,-1,1,15,1,.,.,
O=C(N/N=C1/CN2CCC1CC2)c1cc2ccccc2cc1O,3,10,8,17,40*,.,.,pPAFAH FP conf=9
O=[N+]([O-])c1ccc(N2CCCNCC2)c2ncccc12,45*,2,4,7,1,18,13,
C[n+]1c(-c2ccccc2)c2cc(N)ccc2c2ccc(N)cc21,98*,92*,87*,121*,68*,80*,2,pPAFAH FP conf=52*;Fluor interf inh=>100
COC(=O)C1=C(C(=O)OC)C2OC1c1cc3ccccc3cc12,.,4,1,4,.,.,.,
CCCCN1C(=O)/C(=C/c2ccc(N(C)C)cc2)C(=O)N(Cc2ccco2)C1=O,24,-24,-13,-32,36*,.,.,pPAFAH FP conf=-1
CN1CCC(c2c[nH]c3ccccc23)C1 (stereo not drawn),11,8,7,8,44*,.,.,pPAFAH FP conf=4
CCCCn1c(N)c(C(=O)NCCN2CCOCC2)c2nc3ccccc3nc21,37,-4,1,-4,10,.,.,
O=C(c1ccc2c(c1)OCO2)N1CCC2(CC1)OCCO2,-20,1,-2,2,2,.,.,
N/C(=N\N=C/c1ccc(-c2ccc(O)c(C(=O)O)c2)o1)N[N+](=O)[O-],-8,12,11,30*,50*,.,.,pPAFAH FP conf=35*
NCCc1ccc(OCc2ccccc2)c(OCc2ccccc2)c1,46*,-6,0,-7,-6,2,1,
CCN(CC)C(=O)c1ccc2c(c1)C1C(Cl)C(Sc3ccccc3[N+](=O)[O-])CC1C(C(=O)O)N2 (stereo not drawn),25,53*,33*,26*,68*,.,.,pPAFAH FP conf=36*
Ic1ccccc1CN[C@@H]1C2CCN(CC2)[C@@H]1C(c1ccccc1)c1ccccc1,50*,1,-1,0,-2,13,5,
O=[N+]([O-])c1ccc(NCCCN2CCOCC2)c2ncccc12,40*,-1,-1,3,3,6,2,
COC(=O)C1=C(c2ccc(F)cc2OCc2ccccc2)C[C@@H]2CC[C@H]1N2C(=O)NC1CCN(Cc2ccccc2)CC1,53*,2,5,5,2,9,-4,
COc1cc2c3c(c1OC)Oc1ccc(cc1)C[C@H]1c4c(cc(OC)c(OC)c4Oc4ccc(cc4)C[C@@H]3N(C)CC2)CCN1C,45*,-1,2,6,-2,15,-2,
Cc1[nH]n(-c2ccccc2)c(=O)c1C(c1ccc([N+](=O)[O-])cc1)c1c(C)[nH]n(-c2ccccc2)c1=O,79*,18,6,9,2,30,10,
N#Cc1ccccc1Cn1cc(C(=O)c2ccco2)c2ccccc21,18,3,-2,2,72*,.,.,pPAFAH FP conf=77*
CC(=O)OCC12CC(OC(=O)CC(C)C)C(C)=CC1OC1C(O)C(OC(C)=O)C2(C)C12CO2 (stereo not drawn),.,1,0,4,.,.,.,
CC(C)c1ccc(-n2c(O)c(/C=N/NC(=O)c3ccncc3)c(=O)[nH]c2=O)cc1,4,0,3,17,8,.,.,
CCN(CC)C(=O)c1ccc(NC(=O)CNC(C)c2cccc3ccccc23)cc1 (stereo not drawn),13,-10,9,0,10,.,.,
c1ccc(CCCN2CCN(CCOC(c3ccccc3)c3ccccc3)CC2)cc1,51*,-3,3,0,-1,18,9,
CCN(CC)c1ccc(/C=C2\C(=O)NC(=O)N(Cc3ccco3)C2=O)cc1,2,13,-6,-11,6,.,.,
CCCCCCCCCCCCCCCC[N+](C)(C)C,85*,1,-3,3,11,46*,15,Fluor interf inh=>100
CN(C)C(=O)Oc1ccc2c(c1)O/C(=C\c1cccc(Cl)c1)C2=O,13,6,3,-5,2,.,.,
SMILES,Apaf1 inhib,PAFAH2 FP inh,PAFAH1B2 FP inh,PAFAH1B3 FP inh,pPAFAH inh,Apaf-1 inh conf2,Rh110 quench,others
Cn1cccc1/C=C1\C(=O)NC(=O)N(Cc2ccccc2)C1=O,-16,17,9,10,11,.,.,
COc1ccc(OC)c(N2C(=O)NC(=O)/C(=C\c3ccc([N+](=O)[O-])s3)C2=O)c1,25,54*,47*,61*,64*,.,.,pPAFAH FP conf=69*
C[C@]12CCC3C(CC[C@H]4C[C@H](OC(=O)c5cccnc5)CC[C@]34C)C1CCC2=O (stereo partly drawn),20,3,0,6,4,.,.,
COC(=O)C1=C(c2cccc(OCc3ccccc3)c2)C[C@@H]2CC[C@H]1N2C(=O)NC1CCN(Cc2ccccc2)CC1,48*,2,7,4,1,11,4,
C[C@]12CCC3C(CC[C@H]4C[C@@H](O)CC[C@]34C)C1C/C(=N/O)[C@@H]2O (stereo partly drawn),-11,-9,5,-4,0,.,.,
COC(=O)C1=C(c2c(C)noc2C)C[C@@H]2CC[C@H]1N2C(=O)NC1CCCCC1,0,15,2,4,0,.,.,
CCC1(OC(=O)c2ccccc2)CC(C)N(C)CC1C (stereo not drawn),4,5,0,12,-3,.,.,
CCCCn1c(C)c(C(=O)OCC)c2c(CN3CCOCC3)c(O)ccc21,-3,-8,10,-1,4,.,.,
NCCNc1ccc([N+](=O)[O-])c2cccnc12,9,2,-1,3,0,.,.,
CCCCCCCCN=Cc1c(O)[nH]c(=O)[nH]c1=O,-29,.,.,.,62*,.,.,pPAFAH FP conf=1
CCC(C)NC(=O)c1c(N)n(CC2CCCO2)c2nc3ccccc3nc12 (stereo not drawn),94*,13,5,10,19,56*,12,Fluor interf inh=>100
Cc1ccc2c(c1Cl)NC(C(=O)O)C1CC(Sc3ccccc3[N+](=O)[O-])C(Cl)C21 (stereo not drawn),5,43*,8,15,49*,.,.,pPAFAH FP conf=42*
COCc1cc(OC(=O)N(C)C)nc(-c2ccccc2)n1,-13,.,.,.,0,.,.,
Nc1c(C(=O)OCc2ccccc2)c2nc3ccccc3nc2n1Cc1cccs1,86*,-5,3,6,3,23,18,
CCOP(=O)(Cc1cc(C(C)=O)c(C)o1)OCC,-21,9,4,1,1,.,.,
COc1ccc2c(CN3CC=C(c4ccccc4)CC3)cc(=O)oc2c1,6,0,-1,8,-1,.,.,
O=[N+]([O-])c1ccc(NCc2ccc(Cl)cc2)c2ccncc12,79*,9,6,8,2,12,-3,
COC(=O)C1=C(c2ccccc2OCc2ccccc2)C[C@@H]2CC[C@H]1N2C(=O)NCc1cccc(C(F)(F)F)c1,15,-4,3,12,2,.,.,
